Source: PubChem BioAssay
Hits are enriched below; roughly 2.5% of the tested compounds scored in any of these assays.
SENP7 inh = inhibitors of human SENP7 protease | Q9BQF6 | recombinant SENP7, Z-RLRGG-aminoluciferin luminescence, 40 min | inhibition, % at 5 µM | 330,000 compounds, 1.5% hits;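 active = inhibition above about 50% at the single test dose, limit read from the data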;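 also: plate controls were DMSO with enzyme for no effect and no enzyme buffer wells for full effect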
Target sequence (Q9BQF6 706-1050 limits assumed): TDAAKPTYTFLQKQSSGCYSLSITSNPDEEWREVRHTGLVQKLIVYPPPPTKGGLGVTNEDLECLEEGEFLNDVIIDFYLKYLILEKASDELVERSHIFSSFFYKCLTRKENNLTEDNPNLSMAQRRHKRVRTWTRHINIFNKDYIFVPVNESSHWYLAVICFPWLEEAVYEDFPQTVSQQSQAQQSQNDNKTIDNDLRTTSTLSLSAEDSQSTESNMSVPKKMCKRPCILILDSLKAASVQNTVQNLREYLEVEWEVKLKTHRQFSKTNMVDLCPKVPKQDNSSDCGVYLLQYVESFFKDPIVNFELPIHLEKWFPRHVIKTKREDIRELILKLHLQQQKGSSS
SENP6 inh = SENP6 protease inhibition | Q9GZR1 | Recombinant SENP6 catalytic domain, aminoluciferin luminescence | inhibition, % at 10 µM | 330,000 compounds, 1.8% hits | AID 2599;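 active = inhibition above about 50% at the single tested dose, limit read from the data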;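 also: plate controls were DMSO wells with enzyme for no effect and DMSO wells lacking enzyme for full effect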
SENP8 block-1 = blocks human SENP8 cleavage of Nedd8 substrate; inhibition, % at 20 µM; 360,000 compounds, 0.64% hits; AID 602440; recombinant SENP8, Nedd8 substrate fluorescence; Q96LD8; in the data active = inhibition mostly above about 40%, no sharp cut-off; inactive = mostly below about 27%
SENP8 block-2 = inhibitors of human SENP8 protease | Q96LD8 | purified SENP8, Z-RLRGG-aminoluciferin cleavage, luminescence | inhibition, % at 10 µM | 330,000 compounds, 1.2% hits | AID 2540; in the data active = inhibition above about 50%
SENP1 inh = blocks the human SENP1 SUMO protease catalytic domain. recombinant SENP1 catalytic domain, CyPet-SUMO1-YPet FRET cleavage. Q9P0U3. AID 624204. inhibition, % at 10 µM. 360,000 compounds, 0.21% hits;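 active = inhibition at least 30% at 10 µM, raw YFP signal under a set limit, fluorescence ratio 0.5 to 1.5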;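 also: 0% = enzyme with DMSO and 100% = no enzyme wells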
Target sequence (Q9P0U3 419-644 limits assumed): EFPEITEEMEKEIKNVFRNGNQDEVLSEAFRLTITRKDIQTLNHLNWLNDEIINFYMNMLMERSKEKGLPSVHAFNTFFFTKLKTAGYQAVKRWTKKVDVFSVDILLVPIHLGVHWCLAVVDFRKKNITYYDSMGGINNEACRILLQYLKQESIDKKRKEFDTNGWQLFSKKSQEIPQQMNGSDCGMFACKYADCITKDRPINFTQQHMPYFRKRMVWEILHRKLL
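Test system: recombinant human SENP1 catalytic domain, His6-tagged / Medium: pH 8 Tris buffer with EDTA, NaCl, BME, BSA, NP40, catalase / Also added: SUMO1 FRET substrate flanked by Cypet and Ypet, 25 nM / Times: 50 min reaction at room temperature / Signal: FRET, CFP and YFP emission / Control set: no-enzyme low control and enzyme-plus-DMSO high control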
* marks the source's active call; other numbers are inactive results; i = inactive; . = no result given.

SMILES	SENP7 inh	SENP6 inh	SENP8 block-1	SENP8 block-2	SENP1 inh
Cc1occc1C(=O)N/N=C/c1ccc2c(c1)OCO2	99*	100*	3	96*	1
COc1cccc2sc3ccc(C#Cc4ccc(N)cc4)cc3c(=O)c12	14	-2	-24	-10	-13
O=C(NNc1ccc([N+](=O)[O-])cn1)Nc1ccc(N=Nc2ccccc2)cc1	.	.	48*	.	0
Cn1cccc1C(=O)C(=O)Nc1cccc(Cl)c1Cl	89*	12	20	4	3
O=C1C2C(C(=O)N1/N=C/c1cc(Br)cc([N+](=O)[O-])c1O)C1C=CC2C12CC2 (stereo not given)	-5	-8	41*	1	12
CCCc1ccc(-c2cc(C(=O)N/N=C/c3ccc([N+](=O)[O-])o3)c3ccccc3n2)cc1	7	0	-14	-7	-5
CC(Oc1ccc(C#N)cc1)C(=O)c1ccc(F)c(F)c1 (stereo not given)	9	-1	6	5	3
Cc1nonc1C(=O)N/N=C/c1ccc([N+](=O)[O-])o1	1	13	39	-10	1
COc1cccc(/C=N/Nc2ncccc2[N+](=O)[O-])c1OC	98*	99*	37	95*	1
CCc1ccc(S(=O)(=O)/N=C2\C=C(Nc3ccc(C(=O)O)cc3)C(=O)c3ccccc32)cc1	63*	92*	44*	94*	0
CC1=NN(c2ccc(C)cc2C)C(=O)C1C(c1ccccc1)C1C(=O)N(c2ccc(C)cc2C)N=C1C (stereo not given)	15	10	92*	5	0
O=C(NC(=O)c1ccccc1)Nc1ccccn1	100*	99*	3	94*	2
CC1CCCN(c2ccc(/C=C(\C#N)c3nn(-c4ccccc4)c(N)c3C#N)cc2[N+](=O)[O-])C1 (stereo not given)	7	2	47*	7	1
COc1cc(OC)cc(-c2nc(-c3cccs3)no2)c1	32	-27	-17	-1	1
CN(C)c1ccc(Nc2nc(N)c3ccccc3n2)cc1	99*	96*	13	95*	1
C[C@H](NCc1c[nH]c2ccccc12)c1ccccc1	-2	16	3	4	1
Cc1ccc(OCC(=O)NCc2cccs2)cc1	3	9	11	-2	0
Cn1cc(C(=O)N2CCN(C(=O)c3ccco3)CC2)c2c3ccccc3n(C)c2c1=O	-6	-16	-287	-7	-3
COc1ccc(NC(=O)C2(C)CCN2C(=O)c2ccc(C(C)(C)C)cc2)cc1OC (stereo not given)	.	.	16	.	0
CCOc1ccc(Cl)cc1-c1cc(C(=O)Nc2ccc(Br)cc2)[nH]n1	.	.	8	.	0
COc1ccc(Cl)cc1-c1cc(C(=O)NCc2ccc(C(F)(F)F)cc2)[nH]n1	.	.	8	.	0
O=C(Nc1ccc2nsnc2c1)N1CCCCCC1	13	-15	i	4	-9
O=S(=O)(c1ccc(NC(=S)N2CCCCC2CO)cc1)N1CCOCC1 (stereo not given)	.	.	6	.	-2
Cc1ccc(/C=C2/N=C(c3ccccc3)NNC2=O)cc1	-3	-8	35	-2	1
COC(=O)C1=C(N)OC2=C(C(=O)CC(C)(C)C2)C1c1cc2c(cc1Cl)OCO2 (stereo not given)	7	1	10	4	-5
SMILES	SENP7 inh	SENP6 inh	SENP8 block-1	SENP8 block-2	SENP1 inh
Cc1cc(/C=N/NC(=O)c2ccoc2C)cc(C)c1O	.	.	-42	.	5
NC1=C(Cl)C(=O)c2ccc(S(N)(=O)=O)cc2C1=O	.	.	96*	.	3
CCc1nc2c(OCc3ccccc3)cccn2c1N(C)C(=O)C(C)C	.	.	6	.	1
Nc1[nH]n2c(=O)c3c(nc2c1N=Nc1ccc(Cl)cc1)CCCC3	14	16	45*	9	5
Cc1cccc(Nc2n[nH]c(=S)s2)c1C	1	4	14	6	-2
Cn1c(=O)c2cc(NC(=O)NCc3ccccc3)ccc2n1C/C=C/c1ccccc1	.	.	-480	.	2
CC1(c2nc3ccccc3cc2C#N)OCCO1	.	.	4	.	2
CNC(=O)c1cc2c(-c3ccccc3)nn(C)c2s1	7	-16	-181	-4	1
Cc1nnsc1C(=O)NC(=O)Nc1ccc(F)c(Cl)c1	18	82*	25	78*	-1
CC(C)CC(=O)N1CCN(c2ccc([N+](=O)[O-])c(NCc3ccccc3)c2)CC1	3	-12	54*	-4	2
O=C1C(=O)c2c(ccc3ccccc23)-c2ccccc21	.	.	99*	.	-2
CCN1/C(=C/c2ccc3cc(C)ccc3[n+]2CC)Sc2ccc3sccc3c21	5	-75	34	26	58*
COC(C[C@@H]1O[C@@H]1[C@@H](O)COCc1ccccc1)OC	0	11	15	0	3
O=C(Nc1nc2ccc([N+](=O)[O-])cc2s1)c1ccco1	40	83*	.	75*	.
COc1ccc(Nc2cccc(Cl)c2)c(C(=O)O)c1	7	35	-20	29	4
Cc1ccc(C(C)NC(=O)CSc2ccc(S(=O)(=O)N3CCOCC3)cn2)cc1C (stereo not given)	.	.	14	.	1
CCC(Oc1ccc(Br)cc1)C(=O)N1CCN(c2ncccn2)CC1 (stereo not given)	11	-18	-25	-12	0
O=C1C(NS(=O)(=O)c2cccs2)=C(N2CCOCC2)C(=O)c2ccccc21	6	-13	42*	1	-1
Fc1ccccc1COc1ccc(-c2nnn(Cc3ccccc3F)n2)cc1	-2	-8	18	-4	1
NC(=O)c1ccsc1NC(=O)c1cc(=O)c2ccccc2o1	65*	41	6	26	3
CCC(=O)NC(c1cccs1)c1cc([N+](=O)[O-])c2cccnc2c1O (stereo not given)	10	3	66*	7	0
COc1cc(/C=C2\SC(=S)NC2=O)ccc1OS(=O)(=O)c1ccccc1	9	59*	.	43	.
Clc1ccc(-c2cnc3ccccc3n2)cc1	92*	90*	-4	85*	1
Cc1ccsc1C(=O)Nc1nc2ccccc2[nH]1	98*	99*	i	95*	0
COC(=O)c1cc2c(n1S(=O)(=O)c1ccc(C)cc1)C(=O)C(=O)c1[nH]cc(C(=O)OCc3ccccc3)c1-2	.	.	108*	.	0
O=C1c2cccc(Cl)c2C(=O)c2c1cccc2N1CCCC1	8	29	74*	27	1
NS(=O)(=O)c1ccc(N/N=C/c2ccc(O)c(O)c2O)c([N+](=O)[O-])c1	.	.	106*	.	2
CCc1nc(SCC(=O)Nc2ccc(N(C)C)cc2)c2ccccc2n1	7	4	30	1	2
Cc1ccc(-c2ccc3c(c2)O[C@H](CN(C)C(=O)Nc2ccc(C(F)(F)F)cc2)[C@H](C)CN([C@H](C)CO)S3(=O)=O)cc1	.	.	15	.	1
